# Vif inh: HIV Vif inhibition. HEK293T cells, Vif self-association by quenched fluorescence, imaging, 24 h. inhibition, % at 7.49 µM. hit rate 0.35% among 340,000. AID 602346; in the data active means inhibition above about 50%, passing the limit was not always enough
# SR-BI uptake up: enhances SR-BI lipid uptake from DiI-HDL. activation, % at 12.5 µM. AID 504775. hit rate 0.096% among 320,000. CHO ldlA[mSR-BI] cells, DiI-HDL uptake fluorescence, 3 h; 100 = double the neutral-control signal;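 active means mean replicate activation of at least 60% and every replicate at or above 60%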;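 further: 0% = median plate neutral-control signal and 100% = twice that signal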
#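 Material: SR-BI-overexpressing, LDLR-lacking CHO cells; schedule: compound exposure 3 h, 37 °C; reagent: DiI-labelled HDL at 10 µg/mL final; technique: bottom-read fluorescence, 550/595 nm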
# SR-BI HDL uptake: inhibitors of mouse SR-BI mediated HDL lipid uptake | Q61009 | AID 488896 | inhibition, % at 12.5 µM | ldlA[mSR-BI] CHO cells, DiI-HDL uptake fluorescence, 3 h | hit rate 0.96% among 320,000;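 active means mean replicate inhibition of at least 70% and a set share of replicates each scoring 70 or more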;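 further: 0% = median of neutral control wells and 100% = median of positive control wells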
# NTR1 agonist: agonists of human neurotensin receptor NTR1. NTR1-U2OS beta-arrestin-GFP spot imaging, agonist mode. activation, % at 20 µM. hit rate 0.17% among 330,000. AID 493036;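 active means activation at or above 40% of the spot to cytoplasm intensity ratio, with at least 20 cells analyzed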;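 further: 0% = DMSO without peptide and 100% = 100 nM NTR1 peptide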
# Target sequence (P30989 whole entry, looked up): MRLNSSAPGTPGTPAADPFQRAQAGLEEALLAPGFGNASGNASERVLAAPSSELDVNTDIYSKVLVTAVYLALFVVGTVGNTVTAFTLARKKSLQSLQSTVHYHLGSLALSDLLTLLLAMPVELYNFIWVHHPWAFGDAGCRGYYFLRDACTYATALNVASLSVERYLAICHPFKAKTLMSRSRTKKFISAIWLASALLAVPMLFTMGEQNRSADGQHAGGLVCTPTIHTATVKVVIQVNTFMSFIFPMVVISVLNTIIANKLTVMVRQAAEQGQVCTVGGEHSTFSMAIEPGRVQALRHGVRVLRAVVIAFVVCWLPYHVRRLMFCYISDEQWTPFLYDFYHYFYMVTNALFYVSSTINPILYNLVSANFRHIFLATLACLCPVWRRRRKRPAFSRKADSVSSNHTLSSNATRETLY
# CaV13 ICDI inh: Primary screen for inhibitors of IQ motif and Ca2+-dependent inactivation inhibitor domain binding in CACNA1D, Förster resonance energy transfer in living cells, …; AID 743397; hit rate 0.098% among 340,000; HEK cells, CFP/YFP FRET ICDI-IQ, plate reader, 10 min; percent FRET-ratio fall versus neutral wells; inhibition, % at 12.3 µM;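 active means mean replicate inhibition of at least 30% and at least 1% of replicates passing that level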;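 further: 0% = median of the neutral control wells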
# V-ATPase pH: yeast V-ATPase proton transport regulation by pHLuorin | response, % at 10 µM | S. cerevisiae, pHLuorin cytosolic pH fluorescence | hit rate 0.37% among 350,000; in the data active means response mostly above about 7.3%, no sharp cut-off; inactive means mostly below about 5.4%; further: actives read high
# NTR1 ag conf: confirmation of agonists of human NTR1; hit rate 38% among 480; shares compounds with NTR1 agonist; activation, % at 20 µM; AID 504550; NTR1-U2OS beta-arrestin-GFP translocation imaging;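 active means mean activation at 20 µM of at least 40%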;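 further: 0% = DMSO without peptide and 100% = 100 nM NTR1 peptide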
# * = called active by the depositor; x = no result shown. An excerpt weighted towards active compounds, which were near 1.7% of everything screened.
SMILES,Vif inh,SR-BI uptake up,SR-BI HDL uptake,NTR1 agonist,CaV13 ICDI inh,V-ATPase pH,NTR1 ag conf
COc1ccc2nc(NC(=O)CCn3cccc3)sc2c1,-2,-31,31,0,-5,0,x
O=[N+]([O-])c1ccc(-c2cnc(SC(c3ccccc3)c3ccccc3)[nH]2)cc1,-6,-21,21,54*,-6,-2,18
O=C(Nc1nc(-c2ccccc2)cs1)c1ccc(N2CCOCC2)c([N+](=O)[O-])c1,-8,-79,79*,70*,x,-2,37
CN(C)S(=O)(=O)c1ccc(S(=O)(=O)NCc2cccs2)cc1,-10,33,-33,42*,-3,-3,-2
C[C@H](NC(=O)c1nc[nH]c1C(=O)NCc1ccc(CNC(=O)OC(C)(C)C)cc1)C(=O)OCc1ccccc1,-4,-14,14,55*,-6,2,56*
COc1cccc(/C=C/C(=O)c2ccc(C)c([N+](=O)[O-])c2)c1,1,9,-9,66*,-3,0,2
CCc1nc2ccccc2c(C(=O)OCC(=O)Nc2cccc(S(=O)(=O)N3CCOCC3)c2)c1C,-29,-8,8,60*,-8,0,65*
COc1ccccc1C(CNC(=O)c1cccc(S(=O)(=O)Nc2ccc(F)cc2)c1)N1CCCC1 (stereo not given),23,3,-3,x,-5,-5,x
FC(F)Sc1ccc(NC(=S)NC(c2ccccc2)c2ccccc2)cc1,-5,-5,5,41*,-4,1,0
CCOC(=O)c1ccc(NC(=O)Cn2ncc(Cl)c(Cl)c2=O)cc1,-1,2,-2,1,5,-4,x
CC1(O)C(=O)C2(C)C=CC1C1C(=O)N(c3ccccc3)C(=O)C12 (stereo not given),x,x,x,x,-9,x,x
COc1cc2nc(NC(=O)c3ccccc3)[nH]c(=O)c2cc1OC,x,-69,69,-1,-5,2,x
Cc1nn(CC(=O)NCc2ccccc2)c(C)c1[N+](=O)[O-],5,10,-10,-1,x,2,x
Cc1ccc2c(c1)[nH]c1c(N3CCN(Cc4ccccc4)CC3)ncnc12,-18,-25,25,56*,-5,3,8
Cc1cccc(NC(=O)c2nc[nH]c2C(=O)N[C@@H](CC(C)C)C(=O)OC(C)(C)C)c1,-2,4,-4,52*,-10,1,24
COc1ccccc1-c1cn[nH]c1-c1ccc(OCc2ccccc2F)cc1O,14,-20,20,40*,-10,1,2
Cc1cc2c(N=NC(=O)C3CC3c3ccccc3)c(O)[nH]c2cc1Br (stereo not given),-14,32,-32,42*,-4,2,26
CCOC(=O)N/N=C/c1ccc(OCCSc2ccc(Cl)cc2)c(OC)c1,-2,-24,24,5,-4,2,x
Cc1ccc(NC(=O)c2ncn(CCCNCC3CCCO3)n2)cc1C (stereo not given),0,13,-13,x,-4,-1,x
CC(C)C[C@@H](C(=O)N[C@@H](C(=O)O)c1ccccc1)N1C(=O)N2CCc3c([nH]c4ccccc34)[C@@]2(C)C1=O,-13,0,0,-2,x,0,x
CC(C)C[C@H](NC(=O)c1[nH]cnc1C(=O)Nc1ccc(Cl)cc1)C(=O)OC(C)(C)C,-6,-27,27,56*,-11,3,32
O=[N+]([O-])c1ccc(COc2ccc(-c3[nH]ncc3-c3ccccc3)c(O)c2)cc1,1,-14,14,42*,-15,-4,4
COc1ccc(NC(=O)Cc2csc(NC(=O)Nc3ccccc3OC)n2)c(OC)c1,-15,-64,64,6,-5,-2,x
CCOC(=O)c1ccc(N2CCN(C(C)=O)CC2)c(NC(=O)c2cccnc2)c1,-3,1,-1,1,-1,3,x
CC(C(=O)NC1CCCC1)N(C(=O)Cn1nnc(-c2ccc(F)cc2)n1)c1ccccc1F (stereo not given),4,1,-1,1,-3,0,x
O=C(NCc1cccnc1)c1cc2nc(-c3ccc4c(c3)OCO4)cc(C(F)(F)F)n2n1,2,x,x,2,-5,-2,x

# Screens (PubChem)
